According to ChEMBL document CHEMBL3232790, “Identification of a new series of amides as non-covalent proteasome inhibitors” (Eur J Med Chem, 2014):
The source made the active and inactive calls. The rule behind the calls is not given here.

Legend:
[1] = target: Cathepsin B (Homo sapiens) (UniProt P07858); test: Inhibition of cathepsin B (unknown origin) assessed as Cbz-Phe-Arg-AMC substrate hydrolysis
[2] = system: NCI60; test: Cytotoxicity against human NCI60 cells at 10^-5 M; assay type: functional, cell-based
[3] = target: Chymotrypsinogen A (Bos taurus) (UniProt P00766); test: (§1) Inhibition of bovine pancreatic alpha-chymotrypsin activity assessed as Suc-Leu-Leu-Val-Tyr-AMC substrate hydrolysis after 10 mins
How it was run: (§2)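 Bovine pancreatic α-chymotrypsin in 50 mM Tris pH 8.0 with 100 mM NaCl, 5 mM EDTA and 7.5% DMSO. Suc-Leu-Leu-Val-Tyr-AMC at 75 (final) as substrate. AMC release was followed over 10 min.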

[4] = target: T1, Proteasome Macropain subunit MB1 (Homo sapiens) (UniProt P28074); test: Inhibition of chymotrypsin-like activity of human 20S proteasome beta 5 subunit assessed as Suc-Leu-Leu-Val-Tyr-AMC substrate hydrolysis at 20 uM after 10 mins by fluorometric analysis
T1 sequence (whole entry): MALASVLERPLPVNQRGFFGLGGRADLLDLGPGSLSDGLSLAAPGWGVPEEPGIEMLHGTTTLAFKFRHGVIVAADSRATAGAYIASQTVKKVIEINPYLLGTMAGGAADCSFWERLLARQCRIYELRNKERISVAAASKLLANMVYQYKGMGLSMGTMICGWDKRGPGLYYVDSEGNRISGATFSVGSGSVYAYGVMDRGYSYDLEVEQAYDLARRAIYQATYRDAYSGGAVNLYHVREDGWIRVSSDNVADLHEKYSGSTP
How it was run: (§3)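 Single-concentration preliminary screen of human 20S proteasome activity. An equivalent amount of DMSO served as negative control. AMC release read by fluorescence at 30 °C (ex 380/em 460 nm). Percent inhibition was recorded, and at least 40% inhibition triggered full Ki assays.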

[5] = target: T2, Proteasome Macropain subunit MB1 (Homo sapiens, UniProt P28074); test: Inhibition of chymotrypsin-like activity of human 20S proteasome beta 5 subunit assessed as Suc-Leu-Leu-Val-Tyr-AMC substrate hydrolysis after 10 mins by fluorometric analysis
T2 sequence (P28074 whole entry): T1 sequence (whole entry)
How it was run: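 Human 20S proteasome at 0.004 mg mL-1 final, incubated at 30 °C with varied inhibitor concentrations. Buffer: 50 mM Tris pH 7.5, 10 mM NaCl, 25 mM KCl, 1 mM MgCl2, 0.03% SDS, 5% DMSO. Ki from progress-curve slopes fitted to a 4-parameter IC50 equation, Ki = IC50/(1+[S]/Km), Km measured separately. Mean of three.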

[6] = target: T3, Proteasome component C5 (Homo sapiens) (UniProt P20618); test: Inhibition of caspase-like activity of human 20S proteasome beta 1 subunit assessed as Cbz-Leu-Leu-Glu-AMC substrate hydrolysis at 20 uM after 10 mins by fluorometric analysis; how it was run: as §3
T3 sequence (whole entry): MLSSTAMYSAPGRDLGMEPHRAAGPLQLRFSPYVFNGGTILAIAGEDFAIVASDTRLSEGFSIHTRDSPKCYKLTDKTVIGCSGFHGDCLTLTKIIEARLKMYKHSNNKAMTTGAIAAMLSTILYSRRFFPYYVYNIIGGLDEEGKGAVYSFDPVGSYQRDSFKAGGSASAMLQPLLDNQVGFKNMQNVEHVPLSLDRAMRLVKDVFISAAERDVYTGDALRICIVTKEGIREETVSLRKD

[7] = target: Chymotrypsinogen A (Bos taurus, UniProt P00766); test: as §1; how it was run: as §2

Row | inhibition [1] | inhibition [3] | inhibition [4] [%] | Ki [5] [µM] | inhibition [6] [%] | Ki [7] [µM] | SMILES | Activity [2]
1 | inactive | inactive | 45 | 10.1 |  |  | CC(C)CCNC(=O)Cn1ccc2c(c1=O)CCCN2 | inactive
2 | inactive | inactive | 16 |  |  |  | O=C(Cn1ccc(Nc2ccccc2)cc1=O)NCc1ccccc1 | inactive
3 |  |  | 100 |  |  |  | CC(C)C[C@H](NC(=O)Cn1ccc2ncccc2c1=O)B(O)O | 
4 | inactive | inactive | 42 | 7.67 |  |  | CC(C)CCNC(=O)Cn1ccc(N2CCOCC2)cc1=O | inactive
5 | inactive | inactive | 72 | 1.48 | > 50 |  | COc1ccc(NC(=O)Cn2ccc(Nc3ccccc3)cc2=O)cc1 | inactive
6 |  |  | 100 |  |  |  | CCN(CC)c1ccn(CC(=O)N[C@@H](CC(C)C)B(O)O)c(=O)c1 | 
7 | inactive | inactive | 35 |  |  |  | CC(C)CCNC(=O)[C@H](C)n1ccc2ncccc2c1=O | inactive
8 | inactive | inactive | 23 |  |  |  | O=C(Cn1ccccc1=O)Nc1ccccc1 | inactive
9 | inactive | inactive | 86 | 7.55 | > 50 |  | O=C(Cn1ccccc1=O)NC12CC3CC(CC(C3)C1)C2 | inactive
10 | inactive | inactive | 28 |  |  |  | CCN(CC)c1ccn(CC(=O)NCCC(C)C)c(=O)c1 | inactive
11 | inactive | inactive | 13 |  |  |  | O=C(Cn1ccc(Nc2ccccc2)cc1=O)NC12CC3CC(CC(C3)C1)C2 | inactive
12 | inactive | inactive | 21 |  |  |  | O=C(Cn1ccccc1=O)Nc1ccccc1C(=O)c1ccccc1 | inactive
13 | inactive | inactive | 9 |  |  |  | O=C(Cn1ccc(Nc2ccccc2)cc1=O)Nc1ccccc1 | inactive
14 |  |  | 97 |  |  |  | CC(C)C[C@H](NC(=O)Cn1ccc(Nc2ccccc2)cc1=O)B(O)O | 
15 | inactive | inactive | 87 | 0.33 |  |  | CC(C)CCNC(=O)Cn1ccc(Nc2ccccc2)cc1=O | inactive
16 | inactive | inactive | 10 |  |  |  | CC(C)CCNC(=O)Cn1ccc2ncccc2c1=O | inactive
17 |  |  | 100 |  |  |  | CC(C)C[C@H](NC(=O)Cn1cc(Br)c2ncccc2c1=O)B(O)O | 
18 | inactive | inactive | 15 |  |  |  | O=C(Cn1ccccc1=O)NCc1ccccc1 | inactive
19 | inactive | inactive | 32 |  |  |  | COc1ccc(NC(=O)Cn2ccccc2=O)cc1 | inactive
20 | inactive |  | 67 | 8.03 |  | 6.65 | O=C(Cn1ccc(Nc2ccccc2)cc1=O)Nc1ccccc1C(=O)c1ccccc1 | inactive
21 | inactive | inactive | 100 |  |  |  | CC(C)C[C@H](NC(=O)[C@H](Cc1ccccc1)NC(=O)c1cnccn1)B(O)O | inactive
22 |  |  | 84 |  |  |  | CC(C)C[C@H](NC(=O)Cn1ccc2c(c1=O)CCCN2C)B(O)O | 
23 | inactive | inactive | 56 | 0.56 |  |  | CC(C)CCNC(=O)Cn1cc(Br)c2ncccc2c1=O | inactive
24 | inactive | inactive | 27 |  |  |  | CC(C)CCNC(=O)Cn1ccc(N2CCCCC2)cc1=O | inactive
25 |  |  | 100 |  |  |  | CC(C)C[C@H](NC(=O)[C@H](C)n1ccc2ncccc2c1=O)B(O)O | 
26 | inactive | inactive | 7 |  |  |  | CC(C)CCNC(=O)Cn1ccc2c(c1=O)CCCN2C | inactive
